Experimental data of several laboratories.
Each line is one published result; the experiments were not run side by side.
PIK3CA H1047L: Phosphatidylinositol 4,5-bisphosphate 3-kinase catalytic subunit alpha isoform (PIK3CA, Homo sapiens, UniProt P42336, H1047L)
PIK3CA C420R: Phosphatidylinositol 4,5-bisphosphate 3-kinase catalytic subunit alpha isoform (PIK3CA, Homo sapiens, UniProt P42336, C420R)
PIK3CA M1043I: Phosphatidylinositol 4,5-bisphosphate 3-kinase catalytic subunit alpha isoform (PIK3CA, Homo sapiens, UniProt P42336, M1043I)
PIK3CA Q546K: Phosphatidylinositol 4,5-bisphosphate 3-kinase catalytic subunit alpha isoform (PIK3CA, Homo sapiens, UniProt P42336, Q546K)
PIK3CA E545K: Phosphatidylinositol 4,5-bisphosphate 3-kinase catalytic subunit alpha isoform (PIK3CA, Homo sapiens, UniProt P42336, E545K)
PIK3CA: Phosphatidylinositol 4,5-bisphosphate 3-kinase catalytic subunit alpha isoform (PIK3CA, Homo sapiens, UniProt P42336)
PIK3CA E545A: Phosphatidylinositol 4,5-bisphosphate 3-kinase catalytic subunit alpha isoform (PIK3CA, Homo sapiens, UniProt P42336, E545A)

The remaining binding of COc1ccnn2ncc(-c3ccnc(N(C)C)n3)c12 is reported as 76% (PIK3CA H1047L; binding; 1 µM).
The remaining binding of CCC(=O)N[C@H]1CC[C@@H](C(=O)N(C)c2ccc(-c3nc4ccccc4o3)cc2)C1 is reported as 92% (PIK3CA C420R; cell-free assay; competition with immobilised ligand; 1 µM).
The remaining binding of COc1ncc2cc3ccccc3nc2c1C#N is reported as 100% (PIK3CA M1043I; cell-free assay; competition with immobilised ligand; 5 µM).
c1cncc(-c2cccc(Nc3nccc(NC4CCCCC4)n3)c2)c1 has a remaining binding of 100% (PIK3CA Q546K; binding; competition with immobilised ligand; 10 µM).
Nc1ncc2c(n1)-c1c([nH]c3ccc(C#CC4CC4)cc13)CCCC2 gave a remaining binding of 100% (PIK3CA E545K; binding; competition with immobilised ligand; 1 µM).
With Cc1cc(NC(=O)c2cccc(S(F)(F)(F)(F)F)c2)cc(-n2ccn3nc(-c4cccnc4)cc23)c1 the remaining binding was 97.1% (PIK3CA C420R; cell-free assay; competition with immobilised ligand; 1 µM).
O=C(c1ccc(Nc2ncc(Cl)c(-c3ccc(Cl)s3)n2)cc1)N1CCC(N2CCCC2)CC1 gave a remaining binding of 100% (PIK3CA M1043I; binding; competition with immobilised ligand; 1 µM).
With CCN1CCN(Cc2ccc(C(=O)Nc3ccc(C)c(Oc4ccc5c(c4)CC(=O)N5)c3)cc2C(F)(F)F)CC1 the remaining binding was 100% (PIK3CA M1043I; binding; competition with immobilised ligand; 1 µM).
C[C@@H]1CCN(c2nccc(-c3cnn4ncccc34)n2)C1 gave a remaining binding of 79% (PIK3CA Q546K; binding; 1 µM).
For CC(=O)c1c(NS(C)(=O)=O)c2cc(-c3ccc(Cl)cc3)c(-c3ccc(Cl)cc3Cl)nc2n(C)c1=O, the remaining binding was 100% (PIK3CA; cell-free assay; competition with immobilised ligand; 1 µM).
With C[C@@H](c1ccc(-n2cnc3c(N)ncnc32)cc1)N1CCc2nn(C)c(Cc3ccccc3)c2C1=O the remaining binding was 77% (PIK3CA Q546K; binding; competition with immobilised ligand; 0.1 µM).
For C[C@@]1(Cc2ccc(C#N)cc2)C(=O)N(c2cc(Cl)cc(Cl)c2)c2ncc(C(=O)NC3(c4nc(C5CCC5)no4)CC3)n21, the remaining binding was 100% (PIK3CA E545A; cell-free assay; competition with immobilised ligand; 1 µM).
COc1cnc(Nc2cccc(S(N)(=O)=O)c2)nc1N1CCN(c2ccccc2)CC1 has a remaining binding of 81% (PIK3CA H1047L; binding; competition with immobilised ligand; 1 µM).
For N[C@H]1CCN(c2nccc(-c3cnn4ncccc34)n2)C1, the remaining binding was 83% (Phosphatidylinositol 4,5-bisphosphate 3-kinase catalytic subunit alpha isoform (PIK3CA, Homo sapiens, UniProt P42336, E542K); binding; 1 µM).
The remaining binding of COc1cnc(Nc2cccc(S(N)(=O)=O)c2)nc1N1CCN(c2ccccc2)C(=O)C1 is reported as 100% (PIK3CA Q546K; binding; competition with immobilised ligand; 1 µM).
The remaining binding of CN1CCN(c2ccc(Nc3nccc(-c4ccccc4)n3)cc2C(F)(F)F)CC1 is reported as 68% (PIK3CA E545K; binding; 10 µM).
With CNC(=O)[C@@H]1CC[C@@H](n2c(-c3ccc4cnccc4c3)nc3ccc(C(=O)NCc4cccc(C(N)=O)c4)cc32)C1 the remaining binding was 100% (PIK3CA H1047L; binding; competition with immobilised ligand; 1 µM).
O=C(NCC1CCOCC1)c1n[nH]cc1NC(=O)c1c(F)cccc1F gave a remaining binding of 100% (PIK3CA M1043I; binding; competition with immobilised ligand; 1 µM).
For Cc1cnc(Nc2ccc(C(=O)N3CCC(N4CCCC4)CC3)cc2)nc1-c1cc2ccccc2s1, the remaining binding was 77% (PIK3CA E545A; binding; competition with immobilised ligand; 1 µM).
With C[C@H](NC(=O)c1cnc2n1[C@](C)(Cc1ccc(C#N)cc1)C(=O)N2c1cc(Cl)c(F)c(Cl)c1)C(=O)NC1(c2ccccn2)CC1 the remaining binding was 93% (PIK3CA C420R; cell-free assay; competition with immobilised ligand; 1 µM).
For C=CC(=O)N1CCC(C(=O)NCC(=O)N2CCN(c3nc(-c4cnc(N)nc4C(F)F)nc(N4CCOCC4)n3)CC2)CC1, the remaining binding was 0% (Phosphatidylinositol 4,5-bisphosphate 3-kinase catalytic subunit alpha isoform (PIK3CA, Homo sapiens, UniProt P42336, I800L); binding; competition with immobilised ligand; 1 µM).
For O=C(NCCCN1CCOCC1)c1ccc(Nc2nccc(-c3cc4ccccc4s3)n2)cc1, the remaining binding was 84% (PIK3CA E545A; binding; competition with immobilised ligand; 1 µM).
With FC(F)(F)c1ccc2c(c1)nc(-c1cccnc1)n2C1CC1 the remaining binding was 99% (PIK3CA Q546K; cell-free assay; competition with immobilised ligand; 1 µM).
CN1CCN(c2ccc(Nc3nccc(-c4cccc([N+](=O)[O-])c4)n3)cc2C(F)(F)F)CC1 gave a remaining binding of 36% (PIK3CA E545K; binding; 10 µM).
With CN(C)c1ncc(F)c(-c2cnn3ncccc23)n1 the remaining binding was 63% (PIK3CA E545K; binding; 1 µM).
For O=C(NCCCN1CCOCC1)c1ccc(Nc2ncc(Cl)c(-c3ccc(Cl)s3)n2)cc1, the remaining binding was 100% (PIK3CA; binding; competition with immobilised ligand; 1 µM).
With O=C(Nc1c[nH]nc1C(=O)NC1CCNCC1)c1cc(F)cc(F)c1 the remaining binding was 64% (PIK3CA E545K; binding; competition with immobilised ligand; 1 µM).
The remaining binding of CCS(=O)(=O)c1cc2cc(C[C@@](O)(CC(C)(C)c3ccc(F)cc3C(N)=O)C(F)(F)F)[nH]c2cn1 is reported as 99% (PIK3CA M1043I; cell-free assay; competition with immobilised ligand; 1 µM).
For CN(CCCC(F)(F)F)c1nccc(-c2cnn3ncccc23)n1, the remaining binding was 100% (PIK3CA M1043I; binding; 1 µM).
O=C(O)c1cc(-c2ccc(C3CCNCC3)cc2)c2ccc(-c3ccc(C(F)(F)F)cc3)cc2c1 gave a remaining binding of 100% (PIK3CA M1043I; cell-free assay; competition with immobilised ligand; 1 µM).
The remaining binding of CC1CCCN1c1nccc(-c2cnn3ncccc23)n1 (centres unmarked) is reported as 42% (PIK3CA Q546K; binding; 1 µM).
The remaining binding of O=C(c1ccc(Nc2nccc(-c3cc4ccccc4s3)n2)cc1)N1CCC(N2CCCC2)CC1 is reported as 100% (PIK3CA; binding; competition with immobilised ligand; 1 µM).
